Reference: ChEMBL document CHEMBL3864132, “Free fatty acid receptor 1 (GPR40) agonists containing spirocyclic periphery inspired by LY2881835” (Bioorg Med Chem, 2016)

Key:
[1] = target: T1, Free fatty acid receptor 1 (Homo sapiens, UniProt O14842); assay: Agonist activity at human FFA1 receptor expressed in CHO cells assessed as induction of Ca2+ flux by fluo-8 dye based FLIPR assay; format: functional, cell-based
Summary of the method: (§1)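 CHO cells stably expressing human GPR40 seeded 24 h before assay, loaded 1 h with Fluo-8 calcium dye, read on FLIPR. Agonist response taken as maximum fluorescence change over baseline; concentration-response curves fitted for EC50. Efficacy expressed relative to GW9508 at 5 μM.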

[2] = target: T1, Free fatty acid receptor 1; assay: Agonist activity at human FFA1 receptor expressed in CHO cells assessed as induction of Ca2+ flux by fluo-8 dye based FLIPR assay relative to GW9508; format: functional, cell-based; summary of the method: as §1
[3] = target: T2, Free fatty acid receptor 3 (Homo sapiens, UniProt O14843); assay: Agonist activity at human FFA3 receptor expressed in CHO cells assessed as induction of Ca2+ flux by fluo-8 dye based FLIPR assay; format: functional, cell-based
T2 sequence (O14843 whole entry): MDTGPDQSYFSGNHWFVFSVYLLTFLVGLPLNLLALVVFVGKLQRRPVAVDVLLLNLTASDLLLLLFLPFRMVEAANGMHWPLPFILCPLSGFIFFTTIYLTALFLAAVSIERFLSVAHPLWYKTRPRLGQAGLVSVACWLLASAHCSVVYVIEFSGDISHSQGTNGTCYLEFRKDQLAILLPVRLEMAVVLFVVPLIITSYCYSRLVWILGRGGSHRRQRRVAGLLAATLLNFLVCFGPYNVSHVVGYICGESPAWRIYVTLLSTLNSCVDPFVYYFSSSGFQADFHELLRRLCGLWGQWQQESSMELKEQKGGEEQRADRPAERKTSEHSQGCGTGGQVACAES
Summary of the method: (§2)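 CHO lines stably expressing the respective receptor (GPR43, GPR41 or GPR120) used for specificity screening. Cells loaded 1 h with Fluo-8 calcium dye and read by FLIPR; maximum fluorescence change over baseline taken as agonist response.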

[4] = Kinetic aqueous solubility of the compound in PBS buffer […] at pH 7.4 after 2 hrs by UV-Visible spectrophotometric analysis; format: physicochemical; settings: read-out: Kinetic_solubility
Summary of the method: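 Equilibrated 2 h at 25°C with shaking, then filtered. Filtrates read by UV-Vis scan against 0–400 μM calibration curves in methanol/PBS.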

[5] = Apparent permeability from apical to basolateral side in human Caco2 cells at 10 uM by HPLC-MS analysis; format: ADME, cell-based; settings: Caco-2
Summary of the method: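 Apical-to-basolateral transport across Caco-2 monolayers, integrity checked by TEER in every well. Compound at 10 μM, acceptor concentrations by HPLC-MS. Papp = (VA/(area × time)) × ([drug]acc/[drug]initial,donor), insert area 0.31 cm², in 10^-6 cm/s. Mean of n = 2.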

[6] = Protein binding in human plasma at 1 uM after 5 hrs by HPLC-MS/MS analysis; format: ADME, cell-free; settings: read-out: PPB (converted)
Summary of the method: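 Equilibrium dialysis (12–14 kDa MWCO) of plasma spiked at 1 μM (1% solvent) against PBS pH 7.4, 5 h at 37°C with shaking, quadruplicates. Chambers matrix-matched, precipitated with acetonitrile and analysed by HPLC-MS/MS. Bound % = (1 − buffer/plasma peak area) × 100; recovery checked against undialyzed spiked plasma.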

[7] = Half life in BALB/c mouse liver microsomes at 2 uM by HPLC-MS analysis; format: ADME
Summary of the method: (§3)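 Pooled liver microsomes from male BALB/c mice at 0.42 mg protein/ml in 100 mM potassium phosphate pH 7.4 with MgCl2, NADPH and a G6P/G6PDH regenerating system. Compound 2 μM (1.6% solvent), 37°C, five time points over 40 min, duplicates. Quenched in acetonitrile, analysed by HPLC-MS/MS. kel from ln(AUC) versus time; T1/2 = 0.693/kel; CLint scaled to incubation volume per mg microsomes.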

[8] = Intrinsic clearance in BALB/c mouse liver microsomes at 2 uM up to 40 mins by HPLC-MS analysis; format: ADME; summary of the method: as §3
[9] = target: T3, Free fatty acid receptor 4 (Homo sapiens, UniProt Q5NUL3); assay: Agonist activity at human FFA4 receptor expressed in CHO cells assessed as induction of Ca2+ flux by fluo-8 dye based FLIPR assay; format: functional, cell-based; summary of the method: as §2
T3 sequence (Q5NUL3 whole entry): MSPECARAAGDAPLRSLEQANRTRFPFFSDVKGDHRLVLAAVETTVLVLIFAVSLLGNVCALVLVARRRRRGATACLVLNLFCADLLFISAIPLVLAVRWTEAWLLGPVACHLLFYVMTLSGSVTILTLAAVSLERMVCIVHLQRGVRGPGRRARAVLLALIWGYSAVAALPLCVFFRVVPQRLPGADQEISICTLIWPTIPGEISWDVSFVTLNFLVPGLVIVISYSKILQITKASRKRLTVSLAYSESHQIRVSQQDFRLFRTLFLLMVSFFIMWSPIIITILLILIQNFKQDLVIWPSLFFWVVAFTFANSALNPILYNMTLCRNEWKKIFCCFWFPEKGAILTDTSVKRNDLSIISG

[10] = target: T4, Free fatty acid receptor 2 (Homo sapiens, UniProt O15552); assay: Agonist activity at human FFA2 receptor expressed in CHO cells assessed as induction of Ca2+ flux by fluo-8 dye based FLIPR assay; format: functional, cell-based; summary of the method: as §2
T4 sequence (O15552 whole entry): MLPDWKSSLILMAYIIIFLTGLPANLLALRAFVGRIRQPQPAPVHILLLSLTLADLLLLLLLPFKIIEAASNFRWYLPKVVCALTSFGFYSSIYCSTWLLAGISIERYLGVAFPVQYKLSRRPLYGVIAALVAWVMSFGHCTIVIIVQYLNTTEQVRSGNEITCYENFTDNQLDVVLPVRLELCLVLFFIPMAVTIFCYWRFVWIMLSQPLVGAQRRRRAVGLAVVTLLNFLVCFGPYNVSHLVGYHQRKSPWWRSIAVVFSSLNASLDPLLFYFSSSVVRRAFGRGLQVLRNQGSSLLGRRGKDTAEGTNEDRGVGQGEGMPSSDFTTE

[11] = Tmax in JAXC57BL/6J mouse at 10 mg/kg, iv through bolus administration measured after 10 to 240 mins by HPLC-MS analysis; format: ADME, organism-based; settings: C57BL/6J, in vivo
Summary of the method: (§4)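 Male C57BL/6J mice given 10 mg/kg as tail-vein bolus in 10% β-cyclodextrin (5 ml/kg). Plasma by cardiac puncture at 10, 30, 60, 120 and 240 min (n=5 per time point), stored at -70°C. Levels by HPLC-MS/MS; parameters from group data by linear trapezoidal rule.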

[12] = Observed AUC infinity in JAXC57BL/6J mouse at 10 mg/kg, iv through bolus administration measured after 10 to 240 mins by HPLC-MS analysis; format: ADME, organism-based; parameters: dose 10 mg/kg, route intravenous, time infinity; settings: C57BL/6J, in vivo; summary of the method: as §4
[13] = Observed AUC infinity in JAXC57BL/6J mouse at 10 mg/kg, po administered through plastic gavage as single dose measured up to 240 mins by HPLC-MS analysis; format: ADME, organism-based; parameters: dose 10 mg/kg, time infinity, route oral; settings: C57BL/6J, in vivo
Summary of the method: (§5)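 Male C57BL/6J mice dosed orally by gavage, 10 mg/kg single dose in 10% β-cyclodextrin (5 ml/kg). Plasma sampled at 30, 60, 120, 240 and 360 min (n=5 per time point), with 360 min excluded from calculations. HPLC-MS/MS quantitation; Cmax, Tmax and AUC from group data by linear trapezoidal rule.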

[14] = Tmax in JAXC57BL/6J mouse at 10 mg/kg, po administered through plastic gavage as single dose by HPLC-MS analysis; format: ADME, organism-based; settings: C57BL/6J, in vivo; summary of the method: as §5
[15] = Oral bioavailability in JAXC57BL/6J mouse at 10 mg/kg administered through plastic gavage as single dose measured up to 240 mins by HPLC-MS analysis; format: ADME, organism-based; settings: C57BL/6J, in vivo
Summary of the method: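 F = AUC0-∞ oral / AUC0-∞ i.v. × 100%, from male C57BL/6J mice given 10 mg/kg in 10% β-cyclodextrin by gavage or tail-vein bolus. n=5 per time point; plasma drug by HPLC-MS/MS.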

[16] = Cmax in JAXC57BL/6J mouse at 10 mg/kg, po administered through plastic gavage as single dose measured up to 240 mins by HPLC-MS analysis; format: ADME, organism-based; parameters: dose 10 mg/kg, route oral; settings: C57BL/6J, in vivo; summary of the method: as §5
[17] = Cmax in JAXC57BL/6J mouse at 10 mg/kg, iv through bolus administration measured after 10 to 240 mins by HPLC-MS analysis; format: ADME, organism-based; parameters: dose 10 mg/kg, route intravenous; settings: C57BL/6J, in vivo; summary of the method: as §4

T1 sequence (O14842 whole entry): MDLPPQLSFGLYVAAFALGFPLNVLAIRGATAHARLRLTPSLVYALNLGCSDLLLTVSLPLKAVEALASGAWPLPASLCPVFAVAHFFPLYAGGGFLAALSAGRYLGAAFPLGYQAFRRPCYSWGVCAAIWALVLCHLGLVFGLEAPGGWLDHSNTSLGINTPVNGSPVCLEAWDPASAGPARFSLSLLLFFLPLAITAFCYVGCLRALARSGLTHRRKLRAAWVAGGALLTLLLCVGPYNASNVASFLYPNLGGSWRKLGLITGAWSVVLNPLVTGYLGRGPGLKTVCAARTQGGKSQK

SMILES | EC50 [1] [µM] | Emax [2] [%] | EC50 [3] [µM] | solubility kinetic at 2 h [4] [µM] | Papp A→B at 10 µM [5] [nm/s] | fraction unbound at 5 h, 1 µM [6] | half-life at 2 µM [7] [min] | CLint at 40 min, 2 µM [8] [µL/min/mg] | EC50 [9] [µM] | EC50 [10] [µM] | further results
O=C(O)CCc1ccc(OCc2ccc(CN3CCC4(CC3)CC(Cc3nc(C5CC5)no3)CCO4)cc2)cc1 (configuration not stated) | 4.54 | 53 |  |  |  |  |  |  |  |  | 
O=C(O)CCc1ccc(OCc2ccc(CN3CCC4(CC3)CC(OCc3ccccc3)CCO4)cc2)cc1 (configuration not stated) | 1.16 | 100 |  |  |  |  |  |  |  |  | 
CC1CCOC2(CCN(Cc3ccc(COc4ccc(CCC(=O)O)cc4)cc3)CC2)C1 (configuration not stated) | > 20 |  |  |  |  |  |  |  |  |  | 
COc1ccc(CC2CCOC3(CCN(Cc4ccc(COc5ccc(CCC(=O)O)cc5)cc4)CC3)C2)cc1.Cl (configuration not stated) | 0.28 | 100 | > 10 | 42 | 158 | 0.007 | 11.8 | 141 | > 10 | > 10 | 
COC1CCOC2(CCN(Cc3ccc(COc4ccc(CCC(=O)O)cc4)cc3)CC2)C1 (configuration not stated) | > 20 |  |  |  |  |  |  |  |  |  | 
Cl.O=C(O)CCc1ccc(OCc2ccc(CN3CCC4(CC3)CC(Cc3ccc(F)cc3)CCO4)cc2)cc1 (configuration not stated) | 0.41 | 88 | > 10 | 143 | 87 | 0.017 | 23.4 | 71.3 | > 10 | > 10 | Tmax [11]: 10 min; AUC(0-inf) [12]: 1.79 µg·h/mL; AUC(0-inf) [13]: 0.184 µg·h/mL; Tmax [14]: 30 min; bioavailability [15]: 10.3%; Cmax [16]: 0.226 µg/mL; Cmax [17]: 2.77 µg/mL
Cl.O=C(O)CCc1ccc(OCc2ccc(CN3CCC4(CC3)CC(Cc3ccccc3)CCO4)cc2)cc1 (configuration not stated) | 0.055 | 93 | > 10 | 151 | 120 | 0.012 | 8.5 | 196 | > 10 | > 10 | 
O=C(O)CCc1ccc(OCc2ccc(CN3CCC4(CC3)CC(Cc3ccc(C(F)(F)F)cc3)CCO4)cc2)cc1 (configuration not stated) | 1.27 | 74 |  |  |  |  |  |  |  |  | 
Cc1ccc(CC2CCOC3(CCN(Cc4ccc(COc5ccc(CCC(=O)O)cc5)cc4)CC3)C2)cc1.Cl (configuration not stated) | 0.077 | 74 | > 10 | 69 | 104 | 0.002 | 9.6 | 173 | > 10 | > 10 | 
COCCc1noc(CC2CCOC3(CCN(Cc4ccc(COc5ccc(CCC(=O)O)cc5)cc4)CC3)C2)n1 (configuration not stated) | > 20 |  |  |  |  |  |  |  |  |  | 
O=C(O)CCc1ccc(OCc2ccc(CN3CCC4(CC3)CC(OCC3CC3)CCO4)cc2)cc1 (configuration not stated) | > 20 |  |  |  |  |  |  |  |  |  | 
